Reference: ChEMBL document CHEMBL1148278 (J Med Chem, 2004)

Tests used:
[1] = biological target: NAD-dependent histone deacetylase SIR2 (Saccharomyces cerevisiae S288c) (UniProt P06700); assay: Sirtuin 2 inhibitory activity and was reported as minimum growth-stimulating concentration in Saccharomyces cerevisiae
Method in brief: (§1)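 Telomeric-silencing growth assay in S. cerevisiae UCC2210 (adh4::URA3-TEL VII-L), ca. 13 500 cells/well, in synthetic complete medium lacking uracil. Compound at 150 μM to 73 nM final, DMSO ≤2%, 30 °C for about 40–48 h. OD660 read, initial background subtracted. MGC is the concentration giving 10% of the reference maximal growth. Triplicate, ±1 SD.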

Saccharomyces cerevisiae = assay: Toxicity against Saccharomyces cerevisiae assessed as growth inhibition in complete medium
[2] = biological target: NAD-dependent histone deacetylase SIR2 (Saccharomyces cerevisiae S288c) (UniProt P06700); assay: Selectivity index was reported as the ratio of the MGC to IC50 value
[3] = biological target: NAD-dependent histone deacetylase SIR2 (Saccharomyces cerevisiae S288c) (UniProt P06700); assay: In vitro inhibition of sirtuin 2 was evaluated using yeast whole cell lysates at 75 uM; values are per cent of control
[4] = biological target: NAD-dependent histone deacetylase SIR2 (Saccharomyces cerevisiae S288c) (UniProt P06700); assay: Tested for Sirtuin 2 inhibitory activity and was reported as minimum growth-stimulating concentration in Saccharomyces cerevisiae
Method in brief: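 Cell-based telomeric silencing read-out in yeast strain UCC2210 (Mata ppr1 adh4::URA3-TEL VII-L), about 13 500 cells per well, grown in synthetic complete medium lacking uracil. Compounds tested at 150 µM to 73 nM, with at most 2% DMSO. Incubation at 30 °C for about 40–48 h. Growth read as OD660 minus initial background. MGC is the concentration giving 10% of reference maximal growth. Triplicate, ±1 SD.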

[5] = Half-life period was determined; type: ADME
Method in brief: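 Hydrolysis followed by HPLC at 280 nm. 100 μM compound, made from 30 mM DMSO stock, in complete medium lacking uracil (pH 4.2-4.3, unadjusted). Half-life derived from the pseudo-first-order hydrolysis rate constant.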

[6] = biological target: NAD-dependent histone deacetylase SIR2 (Saccharomyces cerevisiae S288c) (UniProt P06700); assay: Tested for Sir2 inhibitory activity and was reported as minimum growth-stimulating concentration in Saccharomyces cerevisiae; method in brief: as §1

Sequence of NAD-dependent histone deacetylase SIR2 (Saccharomyces cerevisiae S288c) (P06700 whole entry): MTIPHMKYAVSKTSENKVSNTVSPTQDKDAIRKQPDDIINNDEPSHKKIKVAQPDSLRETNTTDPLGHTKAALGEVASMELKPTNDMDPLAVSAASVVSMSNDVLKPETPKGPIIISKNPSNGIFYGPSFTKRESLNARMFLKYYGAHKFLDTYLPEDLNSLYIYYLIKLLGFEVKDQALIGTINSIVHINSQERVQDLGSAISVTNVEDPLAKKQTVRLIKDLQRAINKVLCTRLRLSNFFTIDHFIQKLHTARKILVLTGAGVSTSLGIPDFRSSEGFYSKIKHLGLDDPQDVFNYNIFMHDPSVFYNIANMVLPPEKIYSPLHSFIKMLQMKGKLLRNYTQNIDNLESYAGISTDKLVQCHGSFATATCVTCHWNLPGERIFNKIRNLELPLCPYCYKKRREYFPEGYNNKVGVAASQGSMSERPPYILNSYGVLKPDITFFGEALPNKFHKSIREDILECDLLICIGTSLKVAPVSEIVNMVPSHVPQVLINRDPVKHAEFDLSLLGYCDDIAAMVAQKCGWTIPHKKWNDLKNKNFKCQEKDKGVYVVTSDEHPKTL

| Compound | MGC [1] [µM] | IC50 (Saccharomyces cerevisiae) [µM] | SI [2] | residual activity [3] [%] | MGC [4] [µM] | half-life [5] [h] | MGC [6] [µM] | T1/2 [5] |
| --- | --- | --- | --- | --- | --- | --- | --- | --- |
| COc1cc2ccccc2c2c1OC(=O)CC2 | 1.5 | 128 | 85 | – | – | – | – | – |
| O=C1CCc2c(cc(O)c3ccccc23)O1 | 11 | – | – | – | – | – | – | – |
| OCCCc1c(O)ccc2ccccc12 | > 150 | ≥ 150 | – | 88 | – | – | – | – |
| COc1ccc2ccc3c(c2c1)CCC(=O)O3 | > 150 | – | – | – | – | – | – | – |
| O=C1CCc2c(ccc3ccccc23)O1 [SPLITOMICIN] | – | – | – | 66 | 0.49 | 7.5 | – | – |
| COc1cccc2c3c(ccc12)OC(=O)CC3 | 5.5 | – | – | – | – | – | – | – |
| O=C1CCc2c(ccc3c4c(ccc23)OC(=O)CC4)O1 | > 150 | – | – | 87 | – | – | – | – |
| CCOC(=O)C1Cc2c(ccc3ccccc23)OC1=O (configuration not stated) | > 150 | ≥ 150 | – | 66 | – | – | – | – |
| O=C1CCc2cc3ccccc3cc2O1 | 15 | ≥ 150 | 10 | 85 | – | – | – | – |
| O=C1CCc2c(c3oc(=O)ccc3c3ccccc23)O1 | – | ≥ 150 | > 29 | 83 | – | – | 5.1 | – |
| O=C1CCc2ccc3c(O)cccc3c2O1 | 21 | ≥ 150 | > 7 | – | – | – | – | – |
| O=C1CCc2ccccc2O1 | 0.85 | – | – | 15 | – | – | – | – |
| O=C1CCc2c(c(OCc3ccccc3)cc3ccccc23)O1 | 0.97 | 27 | 29 | 17 | – | – | – | – |
| O=C1CCc2c(ccc3c(O)cccc23)O1 | 16 | ≥ 150 | > 107 | – | – | – | – | – |
| C=CCC1Cc2c(ccc3ccccc23)OC1=O (configuration not stated) | > 150 | – | – | 86 | – | – | – | – |
| COC(=O)CCc1c(O)ccc2ccccc12 | 5.2 | – | – | 75 | – | – | – | – |
| O=C1CCc2c(ccc3ccccc23)S1 | > 150 | 25 | – | – | – | 13 | – | – |
| NC(=O)CCc1c(O)ccc2ccccc12 | 0.79 | 125 | 158 | 80 | – | – | – | – |
| O=c1ccc2ccccc2o1 | – | – | – | 74 | – | – | > 150 | – |
| O=C1CCCc2c(ccc3ccccc23)O1 | > 150 | 12 | – | 82 | – | 49.5 | – | – |
| O=C1CCc2c(ccc3ccc(O)cc23)O1 | 48 | 134 | 3 | – | – | – | – | – |

| Compound | MGC [1] [µM] | IC50 (Saccharomyces cerevisiae) [µM] | SI [2] | residual activity [3] [%] | MGC [4] [µM] | half-life [5] [h] | MGC [6] [µM] | T1/2 [5] |
| --- | --- | --- | --- | --- | --- | --- | --- | --- |
| CNC(=O)CCc1c(O)ccc2ccccc12 | 5.8 | ≥ 150 | > 26 | – | – | – | – | – |
| O=C(COc1cccc2ccccc12)ON1C(=O)CCC1=O | > 150 | ≥ 150 | – | – | – | – | – | – |
| O=C1CC(c2ccccc2)c2c(ccc3ccccc23)O1 (configuration not stated) | > 150 | – | – | 90 | – | – | – | – |
| COc1cc2c(c3ccccc13)CCC(=O)O2 | 1.8 | 44 | 24 | – | – | – | – | – |
| O=C1CCc2ccc3ccccc3c2O1 | 2.4 | 65 | 27 | 87 | – | 6.9 | – | – |
| O=C1CCc2c(c3c(c4ccccc24)CCC(=O)O3)O1 | 4.9 | 89 | 18 | 80 | – | – | – | – |
| O=C1CCc2c(ccc3ccc4c(c23)CCC(=O)O4)O1 | > 150 | ≥ 150 | – | – | – | – | – | – |
| CC1Cc2c(ccc3ccccc23)OC1=O (configuration not stated) | 5.4 | 52 | 10 | 94 | – | – | – | – |
| CC(C)CC1Cc2c(ccc3ccccc23)OC1=O (configuration not stated) | > 150 | – | – | – | – | – | – | – |
| O=C1CCc2c(c(O)cc3ccccc23)O1 | 0.69 | 111 | 161 | – | – | – | – | – |
| COc1ccc2c3c(ccc2c1)OC(=O)CC3 | 13.8 | 73 | 5 | 84 | – | – | – | – |
| O=C1OC(=O)c2cccc3cccc1c23 | > 150 | – | – | 94 | – | – | – | – |
| O=C(O)CCc1c(O)ccc2ccccc12 | > 150 | ≥ 150 | – | 87 | – | – | – | – |
| O=C1CCc2c(ccc3ccccc23)N1 | > 150 | ≥ 150 | – | 92 | – | – | – | No hydrolysis obsd |
| O=C1CCCc2c1ccc1ccccc21 | > 150 | 81 | – | – | – | – | – | – |
| O=C1CCc2c(ccc3cc(O)ccc23)O1 | 38 | ≥ 150 | > 39 | 85 | – | – | – | – |
| O=c1ccc2c(ccc3ccccc32)o1 | > 150 | 86 | – | 73 | – | > 100 | – | – |
| CC(C)(C)OC(=O)NCCOCCOc1cc2ccccc2c2c1OC(=O)CC2 | 6.4 | 86 | 13 | – | – | – | – | – |
| O=C1Cc2ccccc2O1 | 24 | ≥ 150 | > 6 | 89 | – | – | – | – |
| O=C1Cc2c(ccc3ccccc23)O1 | > 150 | 59 | – | – | – | 12.2 | – | – |
| CCN(CC)C(=O)CCc1c(O)ccc2ccccc12 | > 150 | 125 | – | 88 | – | – | – | – |
